Reference: ChEMBL document CHEMBL5058577, “EUbOPEN Chemogenomics Library 2 (Multiplex)” (2022)

Tested on: HEK-293T
Assay: Multiplex assay against HEK293T
Format: toxicity, cell-based
Settings: human
How it was run: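 Tubulin, mitochondrial-mass and membrane-permeability phenotypes are per cents of healthy-nucleus cells. Cells were gated by CellPathfinder machine learning into Hoechst high-intensity objects or normal cells, normal cells into healthy, pyknosed or fragmented nuclei, and pyknosed cells into mitotic or apoptotic. Before that, live cells stained at seeding with Hoechst33342, BioTracker Green Microtubule Cytoskeleton Dye, MitoTracker Red and Annexin V Alexa Fluor 680 were imaged on a CQ1 microscope at 37°C and 5% CO2 after compound addition.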

[1] = 12 h, 1 µM, compound concentration 1 uM, replicate 1
[2] = 12 h, 1 µM, compound concentration 1 uM, replicate 2
[3] = 12 h, 10 µM, compound concentration 10 uM, replicate 1
[4] = 12 h, 10 µM, compound concentration 10 uM, replicate 2
[5] = 24 h, 1 µM, compound concentration 1 uM, replicate 1
[6] = 24 h, 1 µM, compound concentration 1 uM, replicate 2
[7] = 24 h, 10 µM, compound concentration 10 uM, replicate 1
[8] = 24 h, 10 µM, compound concentration 10 uM, replicate 2
[9] = 48 h, 1 µM, compound concentration 1 uM, replicate 1
[10] = 48 h, 1 µM, compound concentration 1 uM, replicate 2
[11] = 48 h, 10 µM, compound concentration 10 uM, replicate 1
[12] = 48 h, 10 µM, compound concentration 10 uM, replicate 2

Compound: Cc1ccc(OCC(O)C(C)NC(C)C)c2c1CCC2.Cl (stereo not given)
- Population Apoptotic (%) [1]: 34%
- Population Fragmented Nuclei (%) [1]: 6%
- Population Healthy Nuclei (%) [1]: 81%
- Population Hoechst High Intensity Objects (%) [1]: 5%
- Population Membrane Permeable-Phenotype (%) [1]: 0%
- Population Mitochondria Different-Phenotype (%) [1]: 54%
- Population Mitotic Cells (%) [1]: 65%
- Population Normal (%) [1]: 94%
- Population Pyknosed Nuclei (%) [1]: 12%
- Population Tubulin-Different-Phenotype (%) [1]: 40%
- Total Cell Count [1]: 409
- Population Apoptotic (%) [2]: 45%
- Population Fragmented Nuclei (%) [2]: 5%
- Population Healthy Nuclei (%) [2]: 84%
- Population Mitochondria Different-Phenotype (%) [2]: 65%
- Population Mitotic Cells (%) [2]: 54%
- Population Pyknosed Nuclei (%) [2]: 10%
- Population Tubulin-Different-Phenotype (%) [2]: 22%
- Total Cell Count [2]: 360
- Population Apoptotic (%) [3]: 43%
- Population Fragmented Nuclei (%) [3]: 7%
- Population Healthy Nuclei (%) [3]: 67%
- Population Hoechst High Intensity Objects (%) [3]: 3%
- Population Membrane Permeable-Phenotype (%) [3]: 0%
- Population Mitochondria Different-Phenotype (%) [3]: 66%
- Population Mitotic Cells (%) [3]: 56%
- Population Normal (%) [3]: 96%
- Population Pyknosed Nuclei (%) [3]: 25%
- Population Tubulin-Different-Phenotype (%) [3]: 61%
- Total Cell Count [3]: 247
- Population Fragmented Nuclei (%) [4]: 9%
- Population Healthy Nuclei (%) [4]: 76%
- Population Hoechst High Intensity Objects (%) [4]: 18%
- Population Mitochondria Different-Phenotype (%) [4]: 79%
- Population Normal (%) [4]: 81%
- Population Pyknosed Nuclei (%) [4]: 14%
- Population Tubulin-Different-Phenotype (%) [4]: 59%
- Total Cell Count [4]: 323
- Population Apoptotic (%) [5]: 35%
- Population Fragmented Nuclei (%) [5]: 6%
- Population Healthy Nuclei (%) [5]: 80%
- Population Hoechst High Intensity Objects (%) [5]: 3%
- Population Membrane Permeable-Phenotype (%) [5]: 0%
- Population Mitochondria Different-Phenotype (%) [5]: 38%
- Population Mitotic Cells (%) [5]: 64%
- Population Normal (%) [5]: 96%
- Population Pyknosed Nuclei (%) [5]: 12%
- Population Tubulin-Different-Phenotype (%) [5]: 25%
- Total Cell Count [5]: 548
- Population Apoptotic (%) [6]: 28%
- Population Fragmented Nuclei (%) [6]: 7%
- Population Healthy Nuclei (%) [6]: 83%
- Population Hoechst High Intensity Objects (%) [6]: 4%
- Population Mitochondria Different-Phenotype (%) [6]: 45%
- Population Mitotic Cells (%) [6]: 71%
- Population Normal (%) [6]: 95%
- Population Pyknosed Nuclei (%) [6]: 9%
- Population Tubulin-Different-Phenotype (%) [6]: 17%
- Total Cell Count [6]: 444
- Population Apoptotic (%) [7]: 46%
- Population Fragmented Nuclei (%) [7]: 11%
- Population Healthy Nuclei (%) [7]: 71%
- Population Hoechst High Intensity Objects (%) [7]: 5%
- Population Membrane Permeable-Phenotype (%) [7]: 1%
- Population Mitochondria Different-Phenotype (%) [7]: 53%
- Population Mitotic Cells (%) [7]: 53%
- Population Normal (%) [7]: 94%
- Population Pyknosed Nuclei (%) [7]: 17%
- Population Tubulin-Different-Phenotype (%) [7]: 47%
- Total Cell Count [7]: 334
- Population Apoptotic (%) [8]: 50%
- Population Fragmented Nuclei (%) [8]: 9%
- Population Healthy Nuclei (%) [8]: 78%
- Population Hoechst High Intensity Objects (%) [8]: 11%
- Population Membrane Permeable-Phenotype (%) [8]: 0%
- Population Mitochondria Different-Phenotype (%) [8]: 60%
- Population Mitotic Cells (%) [8]: 50%
- Population Normal (%) [8]: 88%
- Population Pyknosed Nuclei (%) [8]: 11%
- Total Cell Count [8]: 399
- Population Apoptotic (%) [9]: 24%
- Population Fragmented Nuclei (%) [9]: 12%
- Population Healthy Nuclei (%) [9]: 79%
- Population Hoechst High Intensity Objects (%) [9]: 3%
- Population Membrane Permeable-Phenotype (%) [9]: 0%
- Population Mitochondria Different-Phenotype (%) [9]: 28%
- Population Mitotic Cells (%) [9]: 75%
- Population Normal (%) [9]: 96%
- Population Pyknosed Nuclei (%) [9]: 8%
- Population Tubulin-Different-Phenotype (%) [9]: 14%
- Total Cell Count [9]: 804
- Population Apoptotic (%) [10]: 26%
- Population Fragmented Nuclei (%) [10]: 11%
- Population Healthy Nuclei (%) [10]: 81%
- Population Hoechst High Intensity Objects (%) [10]: 1%
- Population Mitochondria Different-Phenotype (%) [10]: 27%
- Population Mitotic Cells (%) [10]: 73%
- Population Normal (%) [10]: 98%
- Population Pyknosed Nuclei (%) [10]: 7%
- Total Cell Count [10]: 660
- Population Apoptotic (%) [11]: 40%
- Population Fragmented Nuclei (%) [11]: 10%
- Population Healthy Nuclei (%) [11]: 74%
- Population Hoechst High Intensity Objects (%) [11]: 5%
- Population Membrane Permeable-Phenotype (%) [11]: 0%
- Population Mitochondria Different-Phenotype (%) [11]: 48%
- Population Mitotic Cells (%) [11]: 59%
- Population Normal (%) [11]: 94%
- Population Pyknosed Nuclei (%) [11]: 14%
- Population Tubulin-Different-Phenotype (%) [11]: 43%
- Total Cell Count [11]: 435
- Population Apoptotic (%) [12]: 34%
- Population Fragmented Nuclei (%) [12]: 11%
- Population Healthy Nuclei (%) [12]: 80%
- Population Membrane Permeable-Phenotype (%) [12]: 1%
- Population Mitochondria Different-Phenotype (%) [12]: 39%
- Population Mitotic Cells (%) [12]: 66%
- Population Pyknosed Nuclei (%) [12]: 8%
- Population Tubulin-Different-Phenotype (%) [12]: 41%
- Total Cell Count [12]: 611
